Results as given in ChEMBL document CHEMBL1137460, “Fluorinated pyrazole acids are agonists of the high affinity niacin receptor GPR109a” (Bioorg Med Chem Lett, 2007).
Active and inactive are the calls of the source. No cut-off for these calls is given here.

Tests used:
[1] = molecular target: T1, Hydroxycarboxylic acid receptor 3 (Homo sapiens, UniProt P49019); experiment: Agonist activity at human GPR109b […] assessed as decrease in intracellular cAMP level upto 50 uM by HTRF assay; type: functional, cell-based
T1 sequence (P49019 whole entry): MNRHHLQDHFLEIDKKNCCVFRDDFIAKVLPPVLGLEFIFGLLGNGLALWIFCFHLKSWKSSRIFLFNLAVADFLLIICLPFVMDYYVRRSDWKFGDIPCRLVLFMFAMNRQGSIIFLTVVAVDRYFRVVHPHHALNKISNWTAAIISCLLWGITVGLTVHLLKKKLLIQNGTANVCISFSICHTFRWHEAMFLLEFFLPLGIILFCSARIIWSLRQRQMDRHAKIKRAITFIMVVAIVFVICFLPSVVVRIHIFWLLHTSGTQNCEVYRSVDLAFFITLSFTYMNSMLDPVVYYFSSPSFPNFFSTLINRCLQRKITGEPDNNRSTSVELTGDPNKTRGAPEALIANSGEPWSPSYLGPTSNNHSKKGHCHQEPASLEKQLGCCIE

[2] = molecular target: T1, Hydroxycarboxylic acid receptor 3; experiment: Agonist activity at human GPR109b expressed in human adipocytes assessed as decrease in intracellular cAMP level by HTRF assay; type: functional, cell-based
In short: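 Whole-cell cAMP Dynamic2 HTRF assay at GPR109b. Results are given as pEC50, the negative log of molar EC50, with log SD errors and n in parentheses. Compounds with no response are marked not active. Efficacy is judged relative to niacin.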

[3] = test system: Rattus norvegicus; experiment: Reduction in 4-fluoro-5-methyl-pyrazole-3-carboxylic acid-induced plasma free fatty acid level in fasted male Sprague-Dawley rat at 1 mg/kg; type: functional, organism-based; design: dose 1 mg/kg
In short: (§1)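 Fasted male Sprague–Dawley rats dosed orally at 0.1, 1 or 10 mg/kg. Plasma free fatty acid levels are followed over time, with 10 mg/kg oral niacin as the comparator.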

[4] = test system: Rattus norvegicus; experiment: Reduction in 4-fluoro-5-methyl-pyrazole-3-carboxylic acid-induced plasma free fatty acid level in fasted male Sprague-Dawley rat at 10 mg/kg; type: functional, organism-based; design: dose 10 mg/kg; in short: as §1
[5] = test system: Mus musculus; experiment: Effect on cutaneous flushing response in C57BL/6 mouse at 100 mg/kg; type: functional, organism-based; design: dose 100 mg/kg
In short: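 Male C57 Bl/6 mice given 100 mg/kg. Cutaneous vasodilation is measured as a surrogate for flushing.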

Row | SMILES | Activity [1] | Activity [2] | other results
1 | O=C(O)c1cc(C2CCC2)n[nH]1 | inactive | inactive | 
2 | CCCCc1[nH]nc(C(=O)O)c1Br | inactive | inactive | 
3 | Cc1cc(-c2nnn[nH]2)n[nH]1 | inactive |  | 
4 | c1cc(-c2nnn[nH]2)n[nH]1 | inactive |  | 
5 | Cc1[nH]nc(C(=O)O)c1Cl | inactive | inactive | 
6 | CC(C)c1cc(C(=O)O)n[nH]1 |  |  | EC50 ([2]; read-out: Log EC50 (converted)): 41.7 µM
7 | CCCCc1cc(C(=O)O)n[nH]1 |  |  | EC50 ([2]; read-out: Log EC50 (converted)): 11.7 µM
8 | CCc1[nH]nc(-c2nnn[nH]2)c1F |  |  | EC50 ([2]; read-out: Log EC50 (converted)): 12.3 µM
9 | O=C(O)c1cc[nH]n1 | inactive | inactive | 
10 | CCCCc1[nH]nc(C(=O)O)c1F | inactive | inactive | 
11 | CCCCc1[nH]nc(-c2nnn[nH]2)c1F | inactive | inactive | 
12 | CCc1[nH]nc(C(=O)O)c1C | inactive | inactive | 
13 | CCc1[nH]nc(C(=O)O)c1F | inactive | inactive | 
14 | Cc1[nH]nc(C(=O)O)c1F | inactive | inactive | Activity [3]: Active; Activity [4]: Active; Activity [5]: Active
15 | O=C(O)c1n[nH]c(C2CC2)c1F | inactive | inactive | 
16 | CCc1cc(C(=O)O)[nH]n1 | inactive | inactive | 
17 | Fc1c(-c2nnn[nH]2)n[nH]c1C1CC1 | inactive | inactive | 
18 | CCCCCc1cc(C(=O)O)[nH]n1 |  |  | EC50 ([2]; read-out: Log EC50 (converted)): 18.6 µM
19 | CC(C)c1cc(-c2nnn[nH]2)n[nH]1 | inactive |  | 
20 | CCCc1cc(-c2nnn[nH]2)n[nH]1 |  |  | EC50 ([2]; read-out: EC50): 860 µM; EC50 ([2]; read-out: Log EC50 (converted)): 0.724 µM
21 | O=C(O)c1cccnc1 [NIACIN] |  |  | EC50 ([2]; read-out: Log EC50 (converted)): 75.9 µM
22 | c1c(-c2nnn[nH]2)n[nH]c1C1CC1 |  |  | EC50 ([2]; read-out: EC50): 3.6 µM; EC50 ([2]; read-out: Log EC50 (converted)): 3.24 µM
23 | Cc1cc(C(=O)O)n[nH]1 | inactive | inactive | 
24 | Cc1[nH]nc(-c2nnn[nH]2)c1F | inactive | inactive | 
25 | O=C(O)c1cc(C2CC2)n[nH]1 | inactive | inactive | 
26 | CCCCc1cc(-c2nnn[nH]2)n[nH]1 |  |  | EC50 ([2]; read-out: Log EC50 (converted)): 7.59 µM
27 | CCCc1cc(C(=O)O)n[nH]1 | inactive | inactive | 
